EphB4 ephrin blk: EphB4-ephrin-B2 interaction antagonism; P54760; EphB4 LBD / TNYL-RAW-Alexa532 peptide, fluorescence polarization; inhibition, % at 7 µM; hit rate 0.15% among 97,000; AID 720;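 active = inhibition above the screen-wide mean inhibition plus 3 SD, cut at about 15% in these data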;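 note: 0% = DMSO wells and 100% = excess unlabeled TNYL-RAW peptide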
PLK1 PBD inh: inhibitors of human Plk1 polo box domain binding; hit rate 0.13% among 97,000; Plk1 PBD phosphopeptide binding, fluorescence polarization; P53350; inhibition, %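 (tested at about 20 µM)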; in the data active = inhibition above about 34%, passing the limit was not always enough
Rev-RRE block: disrupts HIV-1 Rev binding to RRE RNA | P05866 | Rev peptide-RRE RNA binding, FRET | inhibition, % at 8 µM | hit rate 0.79% among 97,000;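 active = inhibition above the screen-wide mean plus 3 SD, cut at about 35% in these data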;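 note: 0% = median DMSO wells and 100% = median Neomycin B control wells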
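Test system: Cy5-tagged RRE RNA duplex with fluorescein-tagged Rev peptide; Probe or stimulus: labelled Rev peptide; Schedule: 5 min preincubation and 15 min binding, 25 °C; Signal: FRET fluorescence readout; Evaluation: % inhibition from 671/540 nm acceptor-to-donor ratio, scaled between controls; Control set: DMSO and neomycin B.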
PLK1 inh: inhibitors of human PLK1 kinase. P53350. recombinant PLK1 kinase, TR-FRET peptide phosphorylation. hit rate 0.53% among 97,000. inhibition, % at 10 µM;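 active = inhibition of 50% or more in the single-concentration screen; inactive = inhibition below 50%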;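 note: 0% = DMSO max control and 100% = H-89 dihydrochloride min control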
Cav3 T inh: human Cav3.2 channel inhibition, primary screen; O95180; Cav3.2-expressing cells, Fluo-4 calcium fluorescence FDSS; stronger effect = lower value; B-score at 10 µM; hit rate 4% among 100,000;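 active = single-dose well whose peak fluorescence ratio is a statistical outlier from its plate by either plate-standardised score or position-corrected B-score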
FAK blocker: FAK (human) kinase inhibition | Q05397 | biochemical FAK kinase activity assay | inhibition, %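 (tested at 7 µM)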 | hit rate 0.84% among 97,000 | AID 727;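 note: 0% = DMSO and 100% = reference compound high control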
FAK inh confirm: FAK (human) inhibition confirmed. shares compounds with FAK blocker. FAK kinase biochemical inhibition assay. hit rate 28% among 750. inhibition, % at 7 µM
Numbers without * were called inactive; · = no result given; [ ] = another dose, or the depositor's remark. An excerpt weighted towards active compounds, which were near 5.3% of everything screened. Cut-off read from the data, not from the text of the source, unless noted: active = inhibition above about 19%; inactive = the rest.

SMILES	EphB4 ephrin blk	PLK1 PBD inh	Rev-RRE block	PLK1 inh	Cav3 T inh	FAK blocker	FAK inh confirm
Cc1cccc(C)c1OCC(O)CN1CCC(CN2C(=O)c3cccc4cccc(c34)C2=O)CC1 (centres undefined)	-2	21	2	0	-3.8	1	·
Cc1cc(-c2csc(NC(=O)c3ccc(=O)n(C)n3)n2)c(C)n1CC1CCCO1 (centres undefined)	8	13	8	-7	0.9	22*	5
CCO[C@@H]1OC(C(N)=O)=C[C@H](c2ccc3c(c2)OCO3)[C@H]1CCCO	·	·	·	·	0.33	·	·
COc1cc(C2CC(=O)c3cnc(N4CCN(Cc5ccccc5)CC4)nc3C2)cc(OC)c1OC (centres undefined)	5	-9	10	0	-3.5	19*	5
CN1C(=O)c2cccc3c(S(=O)(=O)NCc4ccco4)ccc1c23	-3	12	1	-12	0.99	36*	21*
O=C(c1ccc(NS(=O)(=O)c2cccs2)cc1)N1CCCCC1	3	-3	8	-15	0.2	25*	12
Cc1cccc(NC(=O)NCc2ccc3c(c2)cc(C)n3C)c1	5	2	8	-24	-1.4	22*	-7
COC(=O)C1=C(C)N(CC2CC2)C(=O)N[C@H]1c1ccccc1	·	·	·	·	0.23	·	·
C[C@H](O)CC1=C[C@H](O)[C@@H](C)OC1=O	·	·	·	·	0.69	·	·
NC(=O)C(c1ccc(Cl)cc1Cl)c1ncc(C(F)(F)F)cc1Cl (centres undefined)	3	-30	15	-11	-1.1	3	·
CC(=O)c1c(C(C)=O)c(C)n(C2CCCCC2)c1C	-9	4	-4	-6	-0.18	-2	·
COc1ccc(OC)c(N2C(=O)[C@@H]3C(c4ccccc4Cl)=NO[C@@H]3C2=O)c1	-3	-14	-8	-8	0.28	19*	8
O=C1c2ccccc2C(Nc2cccc(C(F)(F)F)c2)N1Cc1ccco1 (centres undefined)	3	1	18	-5	-5.2*	20*	7
CCC1=NNc2cccc3c(OC)ccc1c23	14	-1	1	68*	-0.48	82*	26*
Cc1sc(NC(=O)c2sc3nc4c(C)cccc4cc3c2N)c(C#N)c1C	-2	-8	101*[fluorescence artefact?]	-15	-2.1	29*	7
CC1(OC(=O)C2CCCC2)C(=O)C=C2C=C(c3ccsc3)N(CCc3ccccn3)C=C2C1=O (centres undefined)	·	·	·	·	-0.31	·	·
O=C(Nc1ccc(N2CCCC2)cc1)C(c1ccccc1)c1ccccc1	2	-22	12	-9	-4.2	46*	29*
CCOC(=O)C(C(=O)N(C)C)c1ncc(C(F)(F)F)cc1Cl (centres undefined)	1	-23	1	-12	-0.62	78*	-3
CCCSc1nc(C)c(-c2csc(C(C#N)=C3CCCC3)n2)cc1C#N	4	21	12	-10	-0.59	28*	2
Cc1ccc2cc3cc(C(=O)N4CCN(Cc5ccccc5)CC4)sc3nc2c1	7	-15	16	-2	-0.13	0	·
CN1C[C@@H]2C(c3ccc(C(F)(F)F)cc3)C3(c4cccnc4)CC2(C3)[C@H]1c1ccccc1 (some centres undefined)	·	·	·	·	0.041	·	·
Cc1cccn2c(=O)c(C=Nc3ccccc3)c(NCc3ccco3)nc12	1	-25	6	20	-2.5	24*	4
O=C(CCN1CCc2ccccc2C1)Nc1ccccc1F	1	-9	5	0	-0.034	-1	·
CCCc1nc2n[nH]c(N)c2c2c1CCCC2	1	0	0	45	0.53	21*	10
O=C(Cc1ccccc1)Nc1ccc(N2CCCC2)cc1	-4	-5	-2	-3	0.19	30*	16
SMILES	EphB4 ephrin blk	PLK1 PBD inh	Rev-RRE block	PLK1 inh	Cav3 T inh	FAK blocker	FAK inh confirm
CCOc1ccc(C(=S)N2CCOCC2)cc1OCC	-5	-8	3	6	0.055	1	·
O=c1c2ccccc2c(-c2ccc(Cl)cc2)nn1-c1ccccc1	5	5	4	-14	·	-4	·
CCN(CC)S(=O)(=O)c1cc(NC(=O)Cn2cnc3ccccc3c2=O)ccc1C	4	21	11	7	·	3	·
Cc1nnc(C)n1/N=C/c1cc(Br)ccc1O	-1	9	9	-12	-0.66	0	·
CCOC(=O)C1CCN(c2nc3cc(OC)ccc3cc2C#N)CC1	5	-2	20	-2	-0.88	19*	0
COc1ccc(C2=NO[C@@H]3C(=O)N(c4c(C)cccc4C)C(=O)[C@H]23)cc1OC	3	-15	7	-7	-0.029	8	·
O=C1CC(N2CCN(S(=O)(=O)c3cccc(C(F)(F)F)c3)CC2)C(=O)N1Cc1ccccc1 (centres undefined)	-10	12	15	-7	-1.7	-1	·
O=C1NC(=S)N/C1=C/c1ccc(-c2c(Br)cc([N+](=O)[O-])cc2Br)o1	1	-3	38*	-18	·	36*	11
COc1cccc(C(=O)Nc2c(C(N)=O)oc3ccccc23)c1	-1	-26	1	-9	·	21*	8
Cc1nc(NC(=O)c2ccccc2)sc1C1(C)CC(c2ccc(OC(F)(F)F)cc2)=NO1 (centres undefined)	·	·	·	·	-1.4	·	·
CC(C(=O)O)N1C(=O)/C(=C/C=C/c2ccco2)SC1=S (centres undefined)	7	-13	-167	-12	-1.9	100*	23*
CC1CCCCN1C(=O)Nc1cccc(Cl)c1 (centres undefined)	-2	-15	3	-8	1	-1	·
Nc1c(N2CCCC2)cc(Cl)c2nonc12	0	-41	41*	7	-0.81	40*	-1
COc1cc2c(c(OC)c1OC)-c1c(cc(OC)c(OC)c1OC)C[C@](C)(O)[C@@H](C)C2	·	·	·	·	0.62	·	·
Cc1ccc(C(=O)NCc2ccco2)cc1Br	1	11	4	-12	-1.7	2	·
CCOC(=O)c1sc2c(c1C)C(c1cccs1)C1=C(CCCC1=O)N2 (centres undefined)	2	-7	12	-13	-0.41	24*	19*
O=Cc1ccc2noc(-c3ccc(F)cc3)c2c1	-5	23	30	-4	-2.4	34*	33*
O=C(CSc1ncn(-c2ccccc2)n1)Nc1nccs1	5	-12	8	11	0.53	0	·
CCOC(=O)c1c(C)n(C)c2ccc(OCC(O)Cn3c(C)nc4ccccc43)cc12 (centres undefined)	2	-5	-2	10	-1.3	1	·
CCOC(=O)c1ccc(S(=O)(=O)Nc2ccc3cn[nH]c3c2)cc1	0	-4	7	15	-0.67	-3	·
Cc1ccc(C(C2C(=O)CC(C)(C)CC2=O)C2C(=O)CC(C)(C)CC2=O)s1	1	10	4	-13	2.5	22*	0
